Experimental data as given in PubChem BioAssay.
Inconclusive results are not listed.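 How the source made its calls, unless noted: active means viability increase at or above a cutoff of the median across tested compounds plus 3 SD (cut at about 8.5% in these data, passing the limit was not always enough); inconclusive means some gains above the cutoff, reason not given; inactive means the rest.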

Assays:
[1] = OD615 S. cerevisiae growth inhibition, permissive medium, pilot counter-assay, permissive growth control for S. cerevisiae lifespan shortening project (AID 705;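 active means growth inhibition above 25% in both replicates, a cutoff set 3 SD above the mean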); conditions: OD615, 24 h, at 10 µM, hits give high values
How it was run: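 System: engineered DeaD yeast; Medium: permissive raffinose/galactose medium; Compound dosing: 10 µM single dose, 0.25% DMSO; Incubation: 4 h cell pre-growth, 24 h exposure at 30 °C; Technique: OD at 615 nm; Evaluation: growth inhibition from lowered OD615 after 24 h.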

[2] = Restrictive medium S. cerevisiae growth inhibition, OD615, pilot screen of yeast lifespan reduction project, restrictive growth control (AID 706;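 active means growth inhibition above a set limit, 3 SD over mean compound inhibition, in both replicates, cut at about 43% in these data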;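 further: modified DeaD lifespan yeast strain shifted to restrictive glucose medium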); conditions: OD615, 48 h, at 10 µM, hits give high values
How it was run: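 Material: modified S. cerevisiae; buffer or medium: CSMM-D glucose medium; doses: one concentration, 10 µM final, 0.25% DMSO; incubation: 48 h compound exposure at 30 °C; detection: optical density at 615 nm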

[3] = viability gain of MRP-1-high H69AR cells under doxorubicin, pilot screen, MRP-1 activator project, CellTiter-Glo, duplicate (AID 807); conditions: H69AR viability with doxorubicin, CellTiter-Glo luminescence; at 10 µM; hits give high values;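 further: compound pretreatment 18-22 h then 72 h combined with doxorubicin; 0% = doxorubicin alone and 100% = vehicle without doxorubicin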
[4] = growth suppression of beta-catenin knockout HCT116, pilot screen, human colon tumor cells (AID 823;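 active means cell viability at or below a set limit in both duplicate runs, the limit being the all-compound median minus 4 SD, cut at about 23% in these data, passing the limit was not always enough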;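 further: 0% = wells killed by 20 µM Hyamine and 100% = untreated DMSO cell wells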); conditions: CellTiter-Glo, 60 h, at 10 µM, hits give low values
[5] = growth suppression of PTEN-deleted HCT116, pilot screen, cell-based, HCT116 clonal line, CellTiter-Glo (AID 824;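 active means viability at or below 27.92% in each of two runs, the all-compound median minus 4 SD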;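 further: 0% = 20 µM Hyamine control and 100% = vehicle cell control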); conditions: 60 h, at 10 µM, hits give low values
[6] = inhibitors of the yeast RAM network, pilot screen, dse1pr::URA3 reporter, 5-FOA selection (AID 869;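 active means inhibition over a set limit, the all-compound mean plus 3 SD, in both replicate runs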;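 further: 0% = DMSO wells with no growth and 100% = 10 µM 1-NA-PP1 with full growth; RAM network block rescues cells from 5-FOA so hits raise OD615 growth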); conditions: S. cerevisiae dse1pr::URA3 5-FOA growth, OD615, 2 d; at 10 µM; hits give high values; strain carries analog-sensitive mutant Cbk1 kinase
[7] = RAM signaling pathway blockade in yeast – S. cerevisiae, Pdr1DBD-CYC8 efflux-inhibited sensitized strain, primary screen (AID 1298;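 active means RAM network inhibition above 8.4% in each of two replicates, 3 SD over the compound average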;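 further: 0% = DMSO untreated cells without growth and 100% = 10 µM 1-NA-PP1 full growth; higher means more yeast growth rescued from 5-FOA killing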); conditions: S. cerevisiae cbk1-as DSE1-URA3 strain, 5-FOA growth OD615, 2 d; at 50 µM; hits give high values

COc1ccccc1N1CCN(CC(=O)c2ccc3ccn(C(C)=O)c3c2)CC1
inactive: growth inhibition [1] -3.38% | growth inhibition [2] -12.2% | viability increase [3] -5.06% | viability [4] 88.2% | viability [5] 79.8% | inhibition [6] 1.14% | RAM network inhibition [7] 3.27%

COc1ccccc1OCC(=O)Nc1ccc(S(=O)(=O)N2CCCCCC2)cc1
inactive: growth inhibition [1] -10.1% | growth inhibition [2] -4.95% | viability increase [3] 0.4% | viability [4] 83.1% | viability [5] 82.1% | inhibition [6] 2.08% | RAM network inhibition [7] 10.1%

CCOCCCNC(=O)Cn1nc(-c2ccccc2)ccc1=O
inactive: growth inhibition [1] -19.8% | growth inhibition [2] -7.81% | viability increase [3] 1.86% | viability [4] 105% | viability [5] 91.7% | inhibition [6] 0.165% | RAM network inhibition [7] -0.58%

CC(=O)Nc1cc2ccc(OC(C)=O)cc2oc1=O
inactive: growth inhibition [1] -15.3% | growth inhibition [2] -13.9% | viability increase [3] -4.23% | viability [4] 107% | viability [5] 93.8% | inhibition [6] 1.62% | RAM network inhibition [7] 0.82%

O=S1(=O)N=C(Nc2ccc(O)c(CN3CCCCC3)c2)c2ccccc21
inactive: growth inhibition [1] 5.56% | growth inhibition [2] -0.14% | viability increase [3] -3.07% | viability [4] 90.8% | viability [5] 97.1% | inhibition [6] 2.89% | RAM network inhibition [7] 6.37%

CN(CCc1ccccn1)C(=O)Nc1ccc(F)cc1
inactive: growth inhibition [1] -7.65% | growth inhibition [2] -14.7% | viability increase [3] -1.63% | viability [4] 108% | viability [5] 98% | inhibition [6] 0.71% | RAM network inhibition [7] 5.39%

CCC(Sc1nccn1C)C(=O)Nc1nnc(C)s1 (centres undefined)
inactive: growth inhibition [1] -21.2% | growth inhibition [2] 2.97% | viability increase [3] 5% | viability [4] 101% | viability [5] 94.2% | inhibition [6] 1.58% | RAM network inhibition [7] 1.93%

Cn1c(Cn2c(=O)sc3ccccc32)nnc1SCC(=O)Nc1ccc2c(c1)OCO2
inactive: growth inhibition [1] -1.55% | growth inhibition [2] 7.6% | viability increase [3] -5.8% | viability [4] 105% | viability [5] 99.6% | inhibition [6] 2.34% | RAM network inhibition [7] 3.46%

COc1ccc(N2CCN(c3nc4c(c(=O)[nH]c(=O)n4C)n3Cc3ccccc3Cl)CC2)cc1
inactive: growth inhibition [1] 4.9% | growth inhibition [2] -2.96% | viability increase [3] -2.71% | viability [4] 84.6% | viability [5] 75.3% | inhibition [6] 2.07% | RAM network inhibition [7] -1.3%

c1ccc(-c2ccc(-c3nc(-c4ccncc4)no3)cc2)cc1
inactive: growth inhibition [1] 14.4% | growth inhibition [2] 14.4% | viability increase [3] 2.99% | viability [4] 66.4% | viability [5] 82.5% | inhibition [6] 1.32% | RAM network inhibition [7] 2.1%

Cc1c(C(=O)N2CCCC2)oc2c1-c1[nH]ncc1CC2
inactive: growth inhibition [1] -15.2% | growth inhibition [2] -14.4% | viability increase [3] -1.8% | viability [4] 105% | viability [5] 94.2% | inhibition [6] 0.715% | RAM network inhibition [7] 2.08%

CSc1cccc(NC(=O)CN(c2ccc(C)cc2C)S(C)(=O)=O)c1
inactive: growth inhibition [1] -12.5% | growth inhibition [2] -9.39% | viability increase [3] -1.07% | viability [4] 76.8% | viability [5] 67.8% | inhibition [6] 1.02% | RAM network inhibition [7] 2.43%

COc1ccc(NC(=O)C2c3cc(OC)c(OC)cc3C(=O)N(C)C2c2cccnc2)cc1OC (centres undefined)
inactive: growth inhibition [1] -1.76% | growth inhibition [2] -0.86% | viability increase [3] -3.2% | viability [4] 94.8% | viability [5] 95.5% | inhibition [6] 0.645% | RAM network inhibition [7] 4.68%

O=C(Nc1ccccc1C(=O)NCc1ccco1)c1ccccc1
inactive: growth inhibition [1] -21.8% | growth inhibition [2] -6.89% | viability increase [3] -3.16% | viability [4] 100% | viability [5] 90.5% | inhibition [6] 1.55% | RAM network inhibition [7] 8.28%

Cn1c(=O)oc2cc(S(=O)(=O)N3CCc4ccccc4C3)ccc21
inactive: growth inhibition [1] -14.7% | growth inhibition [2] -5.15% | viability increase [3] -2.36% | viability [4] 99.2% | viability [5] 91.9% | inhibition [6] 2.58% | RAM network inhibition [7] 5.77%

O=C(Nc1ccc(S(=O)(=O)N2CCCCCC2)cc1)c1ccc(Br)o1
inactive: growth inhibition [1] -4.67% | growth inhibition [2] 0.21% | viability increase [3] -3.03% | viability [4] 69.6% | viability [5] 59.7% | inhibition [6] 2.62% | RAM network inhibition [7] 5.05%

CCOc1ccc(-n2c(Cc3cc(=O)[nH]c(=O)[nH]3)nnc2SCC(=O)NC2CCCC2)cc1
inactive: growth inhibition [1] -1.49% | growth inhibition [2] 4.62% | viability increase [3] -0.16% | viability [4] 101% | viability [5] 100% | inhibition [6] -1.29% | RAM network inhibition [7] -0.37%

CCOC(=O)C1=C2N(C)c3ccccc3N2CCC1=O
inactive: growth inhibition [1] 8.71% | growth inhibition [2] 4.85% | viability increase [3] -3.21% | viability [4] 97.5% | viability [5] 93.8% | inhibition [6] 1.9% | RAM network inhibition [7] -0.41%

Cc1ccc(NC(=O)C2C3C=CC4(CN(Cc5cccnc5)C(=O)C24)O3)cc1 (centres undefined)
inactive: growth inhibition [1] 5.17% | growth inhibition [2] -7.85% | viability increase [3] -1.21% | viability [4] 74.4% | viability [5] 97.3% | inhibition [6] 0.77% | RAM network inhibition [7] 2.87%

CCOc1ccc(CC(=O)Nc2c(C(N)=O)oc3ccc(Br)cc23)cc1OCC
inactive: growth inhibition [1] -12% | growth inhibition [2] -15.8% | viability increase [3] -5.14% | viability [4] 61% | viability [5] 45% | inhibition [6] 2.49% | RAM network inhibition [7] 0.56%

Cc1ccc(-n2ncc3c(N4CCC5(CC4)OCCO5)ncnc32)c(C)c1
inactive: growth inhibition [1] 1.21% | growth inhibition [2] 6.06% | viability increase [3] -7.95% | viability [4] 80.3% | viability [5] 83.8% | inhibition [6] 0.765% | RAM network inhibition [7] -1.04%

CC1=CC(C)(C)N(C(=O)CSc2nccn2C)c2cc(C)ccc21
inactive: growth inhibition [1] -12.3% | growth inhibition [2] -6.42% | viability increase [3] -3.04% | viability [4] 84.6% | viability [5] 84% | inhibition [6] 1.09% | RAM network inhibition [7] 0.77%

CCc1ccccc1NC1c2ccccc2C(=O)N1Cc1ccco1 (centres undefined)
inactive: growth inhibition [1] -4.26% | growth inhibition [2] 12.8% | viability increase [3] -4.71% | viability [4] 97.1% | viability [5] 84.8% | inhibition [6] 2.31% | RAM network inhibition [7] 3.95%

COCCNC(=O)C1CC(=O)N(c2ccc(F)c(Cl)c2)C1 (centres undefined)
inactive: growth inhibition [1] -2.14% | growth inhibition [2] -4% | viability increase [3] 0.07% | viability [4] 105% | viability [5] 95.7% | inhibition [6] 0.835% | RAM network inhibition [7] 1.14%

Cc1ccc(C)c(N2CCN(C(=O)C3CCCN(S(=O)(=O)c4cnc[nH]4)C3)CC2)c1 (centres undefined)
inactive: growth inhibition [1] 5.12% | growth inhibition [2] -0.49% | viability increase [3] 2.66% | viability [4] 94.9% | viability [5] 95.4% | inhibition [6] 2.12% | RAM network inhibition [7] -0.52%

O=C(CSc1nnc2sc3ccccc3n12)NCc1ccc2c(c1)OCO2
inactive: growth inhibition [1] 1.77% | growth inhibition [2] 20.7% | viability increase [3] -1.52% | viability [4] 104% | viability [5] 101% | inhibition [6] 0.245% | RAM network inhibition [7] 4.54%

CC(C)(C)Nc1ncnc2c1cnn2-c1ccccc1
inactive: growth inhibition [1] -3.38% | growth inhibition [2] 17.3% | viability increase [3] 2% | viability [4] 92.3% | viability [5] 90.3% | inhibition [6] 1.31% | RAM network inhibition [7] -2.37%
